Published values of several laboratories.
Target: Serine/threonine-protein kinase 32A (STK32A, Homo sapiens, UniProt Q8WU08)

O=C(NCCCN1CCOCC1)c1ccc(Nc2ncc(Cl)c(-c3ccc(Cl)s3)n2)cc1  remaining binding (binding, competition with immobilised ligand; 1 µM): 93%
N[C@H]1CCN(c2nccc(-c3cnn4ncccc34)n2)C1  remaining binding (binding; 1 µM): 87%
NS(=O)(=O)c1cc(NC(=O)Cc2ccccc2)ccc1Oc1cccc(Cl)c1  remaining binding (cell-free assay, competition with immobilised ligand; 1 µM): 100%
CN(CCCC(F)(F)F)c1nccc(-c2cnn3ncccc23)n1  remaining binding (binding; 1 µM): 100%
O=C(c1ccc(Nc2nccc(-c3cc4ccccc4s3)n2)cc1)N1CCC(N2CCCC2)CC1  remaining binding (binding, competition with immobilised ligand; 1 µM): 100%
Cc1c(NC(=O)c2cc(C(N)=O)nc3cc(F)ccc23)c(C(F)(F)F)nn1Cc1ccc(C(C)(C)C)cc1  remaining binding (cell-free assay, competition with immobilised ligand; 1 µM): 100%
CCN1CCN(Cc2ccc(C(=O)Nc3ccc(C)c(Oc4ccc5c(c4)CC(=O)N5)c3)cc2C(F)(F)F)CC1  remaining binding (binding, competition with immobilised ligand; 1 µM): 100%
CN([C@@H]1CCc2c(CC(=O)O)c3cc(S(C)(=O)=O)ccc3n2C1)S(=O)(=O)c1ccc(F)cc1  remaining binding (cell-free assay, competition with immobilised ligand; 1 µM): 100%
CN(C)c1nccc(-c2cnn3ncccc23)n1  remaining binding (binding; 1 µM): 81%
COc1ccc2c(c1)O[C@H](c1ccc(OC)c(OC)c1)C[C@@H]2NC(=O)C1(c2ccc3c(c2)OC(F)(F)O3)CC1  remaining binding (cell-free assay, competition with immobilised ligand; 1 µM): 100%
Cc1cnn2ncc(-c3ccnc(N(C)C)n3)c2c1  remaining binding (binding; 1 µM): 71%
N#Cc1ccc(Nc2ccc3[nH]c(=O)[nH]c3c2)c(Cl)c1  remaining binding (binding, competition with immobilised ligand; 1 µM): 81%
CN(c1nccc(-c2cnn3ncccc23)n1)C1CC1  remaining binding (binding; 1 µM): 100%
O=C(Nc1c[nH]nc1C(=O)NC1CCNCC1)c1cc(F)cc(F)c1  remaining binding (binding, competition with immobilised ligand; 1 µM): 95%
O=C(NCCCN1CCOCC1)c1ccc(Nc2nccc(-c3cc4ccccc4s3)n2)cc1  remaining binding (binding, competition with immobilised ligand; 1 µM): 100%
C[C@@H]1CCN(c2nccc(-c3cnn4ncccc34)n2)C1  remaining binding (binding; 1 µM): 71%
COc1cnc(Nc2cccc(S(N)(=O)=O)c2)nc1N1CCN(c2ccccc2)CC1  remaining binding (binding, competition with immobilised ligand; 1 µM): 94%
CN(C(=O)c1ccccc1)c1cc(N(C)c2ccc3c(c2)CCc2ccc(C(=O)NCCN4CCOCC4)cc2C3=O)ccc1F  remaining binding (cell-free assay, competition with immobilised ligand; 1 µM): 68%
c1cncc(-c2cccc(Nc3nccc(NC4CCCCC4)n3)c2)c1  remaining binding (binding, competition with immobilised ligand; 10 µM): 69%
C[C@@H](c1ccc(-n2cnc3c(N)ncnc32)cc1)N1CCc2nn(C)c(Cc3ccccc3)c2C1=O  remaining binding (binding, competition with immobilised ligand; 0.1 µM): 94%
COc1ccnn2ncc(-c3ccnc(N(C)C)n3)c12  remaining binding (binding; 1 µM): 74%
CC(=O)Nc1c(C(C)=O)c(=O)n(C)c2nc(-c3ccc(Cl)cc3Cl)c(-c3ccc(Cl)cc3)cc12  remaining binding (cell-free assay, competition with immobilised ligand; 1 µM): 82%
